Measurements from the EternaBench riboswitch data.

System: MS2 coat protein
Experiment: apparent Kd, MS2 coat protein; higher = weaker binding; RNA-MaP array; FMN 200 µM where present
Outline: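 Two titrations, one without ligand and one with constant ligand, were run with SNAP-549-labelled MS2 coat protein from 0.7 or 1.5 nM, doubling to 3 µM. The targets were designs transcribed by stalled E. coli RNA polymerase on Illumina sequencing-chip clusters, in 100 mM Tris-HCl pH 7.5, 80 mM KCl, 4 mM MgCl2, BSA, DTT, yeast tRNA and Tween-20. The apparent Kd is the median of filtered per-cluster binding-curve fits, with green signal normalised to red-channel RNA signal and control-cluster median Fmax.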

[1] = designed as: OFF switch for flavin mononucleotide, no ligand
[2] = ligand present: flavin mononucleotide, designed as: OFF switch for flavin mononucleotide
[3] = designed as: ON switch for flavin mononucleotide, no ligand
[4] = ligand present: flavin mononucleotide, designed as: ON switch for flavin mononucleotide

| Sequence | apparent Kd [1] [nM] | apparent Kd [2] [nM] | apparent Kd [3] [nM] | apparent Kd [4] [nM] |
| --- | --- | --- | --- | --- |
| GCCUCACAUGAGGAUCACCCAUGUCAGGAUAUAGGAGACGGUAGCUUUGCUGCCAUCGCUAGAAGGGACUGGCU | 68.2 | 111 |  |  |
| UCCUUCUGUUGAGGAUAUGUAAGACAGCGACUGCUAUUGCGGCACGCUGAUACAGAAGGCAACAUGAGGAUCACCCAUGUUCAA | 22.9 | 199 |  |  |
| GCCUCAUAGUAGAAGGGACUUAGGCAGUUAAGCAUCAUCUCCAUUUCACAUGAGGAUCACCCAUGUCAGGAUAUACUAAGAGGC | 9.39 | 24.5 |  |  |
| CCCGGCGAGUCGCUACGCCGAGAGCAGGAUAUUCCGCCGUGAUCUACAUGAGGAUCACCCAUGUGGAAGAAGGGCUACACAAAA | 15.1 | 158 |  |  |
| AAGAGACAUCAGAAGGGAGCCCGAAAGCGCAGCUCAGGAUAUGAGAUCUUAUGUAGUACGACAUGAGGAUCACCCAUGUCCGCG |  |  | 74.3 | 10.2 |
| ACAUGAGGAUCACCCAUGUUCACAUAGGAUAUUGAUUUUAUUGGUUUUAGAAUAGUAAUUAAACUCAAGAAGGAUGCCAGUUGU |  |  | 10.7 | 8.78 |
| GGUGCGCCAAGCCUUAAGACCGAACAUGAGGAUCACCCAUGUGAGGAUAUGACAGACGAAAGAAGUCAGAAGGCAUAAGGGUGG | 7.12 | 10.1 |  |  |
| GUGGCCCAGGCACAGGAUAUGUUUCUCGUAACAUGAGGAUCACCCAUGUGCCUAUGAGAUUUUUUGCAGAAGGGUGCACGCCACG |  |  | 229 | 18.1 |
| UGUCGGAGCAGAGGAUAUUACAUGAGGAUCACCCAUGUAUGAACCAAUAGCUGGAAACAGCAACGUAAGAAGGCUGCUCCGACA | 6.75 | 47.2 |  |  |
| GUAACAUGAGGAUCACCCAUGUCGUGCUAGAUGAGUUCUGGUGAGGAUAUACAUGGUAAAUAACUGUAGAAGGCGCUGGGUACA |  |  | 132 | 105 |
| UCAUACAUGACAUGACAUGACAUGAGGAUCACCCAUGUUUACAAGGAUAUGUACAUGAAACAUGUACAGAAGGUGUAUUGGACU | 42.4 | 150 |  |  |
| GUGACGAAUGUAGGAUAUGCUGAGGAAUACUCAGCAGAAGGACAUGAGGAUCACCCAUGUAAUCCUAAUAAUAAAUAACGUCAC | 13 | 18.3 |  |  |
| GUCUUGAUAGGAUAUACAUGAGGAUCACCCAUGUCCCACCCGUUACCUCUGGCCCUAUGUAGAAGGAUCGUCUG | 50.2 | 45.6 |  |  |
| UGGUACUAGGGAGGAUAUGGGAAGAUACAUGAGGAUCACCCAUGUUUAAGAAUGCCGAGAGGCAACUAGAAGGCCCGAGUACCU |  |  | 456 | 21.6 |
| AUUAUGUAAGGAUAUCUUACAUGUGACUUCGGUCACUGUUAAGAGAAGGUACAUGAGGAUCACCCAUGUAGAAC | 18.7 | 28.7 |  |  |
| UUUUGACAUGAGGAUCACCCAUGUCAGGAUAUAGUAGGACAAAUAAAUAAAAGUUCUACUAGAAGGGAUAUGGA | 23.2 | 37.5 |  |  |
| CGAAGUCCGUAGAAGGGUGACAUGAGGAUCACCCAUGUGCGAGCCGUGGGAGUCAGCGGCUCGCCACAGGAUAUACGGAGCACG |  |  | 30.6 | 26 |
| UUUUUGUGAGGAUAUUAGUAGUAAAAAAAUAAAAUUACUACUGAGAAGGCACAUGAGGAUCACCCAUGUUCCUC | 35.7 | 174 |  |  |

| Sequence | apparent Kd [1] [nM] | apparent Kd [2] [nM] | apparent Kd [3] [nM] | apparent Kd [4] [nM] |
| --- | --- | --- | --- | --- |
| UGUCAUAUAUAGAAGGGUAGUAGGGUUUUACAUGAGGAUCACCCAUGUAUUAUAGGAUAUGUGUAUAGUUUUUAUUCAAGUAUA | 32.8 | 25.4 |  |  |
| UUUUAACAUGAGGAUCACCCAUGUGAGGAUAUCGAAAUUUAUAUUAAUAUUUAUAAUUCGAGAAGGCACAUUUU | 170 | 148 |  |  |
| CCGGAAACGGGUAGCUCACAUGAGGAUCACCCAUGUGAAACACAGGAUAUGGAUCCUAAUUGGAUCCAGAAGGGUGUGAGCUAC |  |  | 58 | 20.3 |
| GUGCGUGGCUAGGAUAUUGAGGAGUUUAGUCAGCGAGAAGGAGCCACAUGAGGAUCACCCAUGUGGUGAAGCUC | 18.6 | 68.6 |  |  |
| CUCAUGUAAGGAUAUCAGUAGUAAAAAAAUAAAAUUACUACUGAGAAGGUACAUGAGGAUCACCCAUGUCCUUC | 96.1 | 56.2 |  |  |
| AAUAAAUAGGAGGAUAUCGUAUCGGAAACGAUACGAGAAGGUCUAACAUGAGGAUCACCCAUGUUCCUCAAUAA | 33.1 | 95.8 |  |  |
| AAAAGGUUAGGAUAUGCCCGCCGGGUGGGAAGGCCGGGUGGGUAGAAGGGACAUGAGGAUCACCCAUGUAUAAA | 47 | 19.9 |  |  |
| CGAGUACAUGAGGAUCACCCAUGUUAUGAAUUGUCAGGAUAUGGGUAUUGGUGACAUGCGCCAGAAGGGACGUCUG |  |  | 232 | 124 |
| CGCUCUAUAUAUUUGGCAAGAAUCAGAAGGCGUUACAUGAGGAUCACCCAUGUUUUGAAUAGUAACGAGGAUAUGAUAUGAGCG | 21.6 | 25 |  |  |
| UGGUACUAGGGAGGAUAUGGGAAGAUACAUGAGGAUCACCCAUGUUUAAGAAUGCCGAGAGGCAAGUAGAAGGCCCUAGUACCU |  |  | 781 | 97.5 |
| CUUUACAUAGGAUAUAGUUGCUUUUACAUGAGGAUCACCCAUGUCUCUCCUCUCUCUCUUCUAGAAGGAUGUUUCU | 56.3 | 48.5 |  |  |
| UCGAUGCGAGGAUAUACAAGGGCAACUACUGCCGCUAUAUAACAUGAGGAUCACCCAUGUAGAAGGCGCAUAUA | 22.1 | 30.2 |  |  |
| UGUCAUAUAUAGAAGGGUAGUAGGGAUUUACAUGAGGAUCACCCAUGUAUUAUAGGAUAUGUGUAUAGUUUUUAUUCAAGUAUA | 28.7 | 17.9 |  |  |
| CCGGCUGCUGUGAGGAUAUGCCUGUGGGUGCGUGGGUAGAAGGCACAUGAGGAUCACCCAUGUCCUGCGGCUCG | 501 | 327 |  |  |
| GAUAGGACAGAGAAGGUACGUGCUAGAGAUACUAGCAAAAUUACCUCACAUGAGGAUCACCCAUGUAAGGAUAUCUGUCCUAUC | 4.82 | 5.54 |  |  |
| UUAAAUCAUGUAGGAUAUGCAUGGCGAAGCUACGCAGAAGGACAUGAGGAUCACCCAUGUUAUAGCGACCAAGUAAGGUUGCAA | 91.6 | 197 |  |  |
| GAUUGGCGACAAUUACAUGAGGAUCACCCAUGUUGUAGUAUGCAGGAUAUGUGGUAUAUUAUUUAACAGAAGGGCAAUAAUUUU |  |  | 69.6 | 85.9 |
| ACAUGAGGAUCACCCAUGUAUUACAUGGUUAAGUUUAUUAACAGAAGGCGAAAUUACCACUUUUUCGAGGAUAUGUUUUCUAUA | 45.1 | 58.4 |  |  |
